The subject of one assay is CCRF-CEM. In words: Concentration that causes morphological changes in noninfected CEM-SS cells. It counts as functional. Conditions: Homo sapiens, read-out: TC50 (the source's name).
For assay [1], the system named is Human immunodeficiency virus 1. Briefly: In Vitro Anti-HIV activity in CEM cells. Conditions: Human immunodeficiency virus 1, CCRF-CEM. It counts as functional, organism-based. In a few lines: (§1)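 Syncytial plaque assay: log-phase CEM-SS cells were PBS-washed and plated at 50 000 per well in serum-free RPMI-1640 on poly-L-lysine-coated wells (30 min, 37 °C). They were inoculated with HIV-1 (60–90 PFU) for 120 min, then overlaid with compound in growth medium (2-fold dilutions, 0.00015–20 μM). A second overlay followed on day 3, with 5 days total. EC50 is 50% inhibition of plaque formation. TC50 is morphological change in noninfected CEM-SS cells.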

The subject of assay [2] is MCF7. Briefly: In vitro anti Neoplastic Activity against Adriamycin resistant Human Breast adenocarcinoma MCF7-Adr Cell lines. The assay is classed as functional, cell-based. In a few lines: (§2)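 SRB growth assay. Cell lines were grown as monolayers in RPMI-1640 with 5% FCS, 5% NuSerum IV, 20 mM HEPES and 2 mM glutamine, and seeded at 400–1200 cells/well. They attached for 15–18 h before drug. Ten concentrations over 5 logs were tested, with final DMSO ≤0.25%. Exposure was 72 h at 37 °C. Cells were TCA-fixed, stained with sulforhodamine B and read at OD 570 nm. IC50 is 50% growth inhibition.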

Assay [3] has as its system MCF7. Briefly: In vitro anti Neoplastic Activity against Human Breast adenocarcinoma MCF-7 Cell lines. It counts as functional, cell-based. In a few lines:
as §2

In assay [4] the test system is A549. Briefly: In vitro anti Neoplastic Activity against Human non small cell lung carcinoma A549 Cell lines;Value ranges from (3-10). The assay is classed as functional, cell-based. In a few lines:
as §2

For assay [5], the system named is HT-29. Briefly: In vitro anti Neoplastic Activity in Human Colon adenocarcinoma HT-29 Cell lines;Value ranges from (3-30). It counts as functional, cell-based. In a few lines: as §2
Assay [6] relates to A121. In words: In vitro anti Neoplastic Activity against Human ovarian carcinoma A121 Cell lines;Value ranges from (1-30). It counts as functional, cell-based. In short, it runs like this:
as §2

The subject of assay [7] is L1210. Briefly: In vitro inhibition of AdoMetDC derived from L1210 Murine Leukemia Cells. The assay is classed as functional. Conditions: Mus musculus, read-out: ID50 (the source's name).
Assay [8] has as its system L1210. Briefly: In vitro Anti Neoplastic Activity against L1210 murine leukemia Cell lines. The assay is classed as functional, cell-based. Conditions: Mus musculus. In short, it runs like this:
as §2

In assay [9] the test system is Mus musculus. In words: Nnumber of mice cured to that of 5 treated with the compound at 50 mg/kg for 3 days. The assay is classed as functional.
Assay [10] concerns Mus musculus. Briefly: Number of mice cured to that of 5 treated with the compound at 100 mg/kg for 7 days. The assay is classed as functional.
For assay [11], the system named is Mus musculus. In words: Number of mice cured to that of 5 treated with the compound at 10 mg/kg for 3 days. It counts as functional.
Assay [12] concerns Mus musculus. Briefly: Number of mice cured to that of 5 treated with the compound at 25 mg/kg for 3 days. The assay is classed as functional.
Assay [13] concerns Mus musculus. In words: Number of mice cured to that of 5 treated with the compound at 25 mg/kg for 7 days. It counts as functional.
For assay [14], the system named is Mus musculus. In words: Number of mice cured to that of 5 treated with the compound at 50 mg/kg for 7 days. The assay is classed as functional.
Assay [15] deals with Trypanosoma brucei rhodesiense. Briefly: In vitro anti trypanosomal activity against Trypanosomal 243 As 10e-3 (KETRI)strain. The assay is classed as functional, organism-based.
The subject of assay [16] is Trypanosoma brucei rhodesiense. In words: In vitro anti trypanosomal activity against Trypanosomal 269 (KETRI)strain. It counts as functional, organism-based.
The subject of assay [17] is Trypanosoma brucei brucei. Briefly: In vitro anti trypanosomal activity against Trypanosomal 110 (EATRO)strain. The assay is classed as functional, organism-based.
For assay [18], the system named is Trypanosoma brucei rhodesiense. Briefly: In vitro anti trypanosomal activity against Trypanosomal 243 (KETRI)strain. It counts as functional, organism-based.
Assay [19] concerns Trypanosoma brucei brucei. In words: Mean survival days against T.b. brucei LAB 110 EATRO tested in mice administration at 100 mg/kg for 7 days. The assay is classed as functional. In short, it runs like this:
(§3)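 Female Swiss-Webster mice (20 g) were infected with 2.5×10^5 trypanosomes from a rat infection. Compounds were dissolved in water and given at the stated daily dose by 7 day miniosmotic pumps implanted aseptically. There were 5 mice per group. Viability was checked daily and tail-vein blood smears weekly. The value is mean survival in days. Mice were scored cured if they survived >30 days beyond untreated controls with no parasitemia.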

Assay [20] concerns Trypanosoma brucei brucei. In words: Mean survival days against T.b. brucei LAB 110 EATRO tested in mice administration at 25 mg/kg for 7 days. The assay is classed as functional. In short, it runs like this: as §3
Assay [21] concerns Trypanosoma brucei brucei. Briefly: Mean survival days against T.b. brucei LAB 110 EATRO tested in mice administration at 50 mg/kg for 7 days. The assay is classed as functional. In short, it runs like this:
as §3

The test system of assay [22] is Trypanosoma brucei brucei. In words: Mean survival days against T.b. peritoneal administration at 10 mg/kg for 3 days. The assay is classed as functional.
Assay [23] concerns Trypanosoma brucei brucei. Briefly: Mean survival days against T.b. peritoneal administration at 25 mg/kg for 3 days. The assay is classed as functional.
Assay [24] deals with Trypanosoma brucei brucei. In words: Mean survival days against T.b. peritoneal administration at 50 mg/kg for 3 days. It counts as functional.
In assay [25] the test system is Trypanosoma brucei rhodesiense. Briefly: Mean survival days against T.b. rhodesiense KETRI 243 tested in mice after intra peritoneal administration at 25 mg/kg for 7 days. It counts as functional.
The subject of assay [26] is Trypanosoma brucei rhodesiense. In words: Mean survival days against T.b. rhodesiense KETRI 243 tested in mice after intra peritoneal administration at 50 mg/kg for 7 days. The assay is classed as functional.
Assay [27] can be described thus: Differential selectivity as the ratio of TC50 value to that of EC50 value. The assay is classed as functional. In short, it runs like this: as §1
The species named for assay [28] is Mus musculus. Briefly: Number of mice cured to that of 5 treated with the compound for 7 days.
The subject of assay [29] is Trypanosoma brucei rhodesiense. Briefly: Mean survival days against T.b. rhodesiense KETRI 243 tested in mice after intra peritoneal administration at 50 mg/kg for 7 days.
Assay [30] relates to L1210. Briefly: In Vitro inhibition of L1210 Murine Leukemia Cells by the compound at a dose of 100 uM. It counts as functional. Conditions: Mus musculus.
Assay [31] relates to Trypanosoma brucei rhodesiense. Briefly: In Vitro inhibition of Trypanosomal 243 (KETRI)strain by the compound at a dose of 100 uM. It counts as functional.
In assay [32] the test system is A549. In words: In vitro anti Neoplastic Activity against Human non small cell lung carcinoma A549 Cell lines. The assay is classed as functional, cell-based. In short, it runs like this: as §2
Assay [33] relates to HT-29. In words: In vitro anti Neoplastic Activity in Human Colon adenocarcinoma HT-29 Cell lines. The assay is classed as functional, cell-based. In a few lines: as §2
Assay [34] has as its system A121. In words: In vitro anti Neoplastic Activity against Human ovarian carcinoma A121 Cell lines. The assay is classed as functional, cell-based. In short, it runs like this: as §2
The test system of assay [35] is Trypanosoma brucei brucei. In words: In Vitro inhibition of Trypanosomal 110 (EATRO)strain by the compound at a dose of 100 uM. The assay is classed as functional.
The test system of assay [36] is MCF7. Briefly: In vitro Anti Neoplastic Activity against Human Breast adenocarcinoma MCF-7 Cell lines. The assay is classed as functional, cell-based. In short, it runs like this:
as §2

In assay [37] the test system is A549. Briefly: In vitro Antineoplastic Activity against Human non small cell lung carcinoma A549 Cell lines. The assay is classed as functional, cell-based.
In assay [38] the test system is HT-29. Briefly: In vitro Antineoplastic Activity in Human Colon adenocarcinoma HT-29 Cell lines. It counts as functional, cell-based. In short, it runs like this: as §2
In assay [39] the test system is A121. In words: In vitro Antineoplastic Activity against Human ovarian carcinoma A121 Cell lines. It counts as functional, cell-based.
Assay [40] relates to Trypanosoma brucei rhodesiense. Briefly: In vitro antitrypanosomal activity against Trypanosomal 243 (KETRI)strain at a dose of 100 uM. It counts as functional.
The test system of assay [41] is Trypanosoma brucei brucei. Briefly: In vitro antitrypanosomal activity against Trypanosomal 110 (EATRO)strain at a dose of 100 uM. The assay is classed as functional.
Assay [42] has as its system MCF7. In words: In vitro Anti Neoplastic Activity against Adriamycin resistant Human Breast adenocarcinoma MCF7-Adr Cell lines. The assay is classed as functional, cell-based. In short, it runs like this:
as §2

Molecules are shown by their SMILES.

As for `CC(=O)OC1C(CN(C)C/C=C\CN)OC(n2cnc3c(N)ncnc32)C1OC(C)=O` (configuration not stated), the CC50 in the assay on CCRF-CEM was found to be 12 µM. The same compound had an EC50 in assay [1] of 0.05 µM. Moreover, the IC50 with MCF7 [2] was greater than 100 µM; in the assay with MCF7 [3], 51 µM; in the assay with A549 [4], 10 µM; with HT-29 [5], 30 µM; in the assay with A121 [6], 30 µM; with L1210 [7], 0.82 µM. The IC50 in the assay on L1210 [8] amounted to 20 µM; in [15], 0.054 µM; in assay [16], 0.02 µM; in assay [17], 0.014 µM; in [18], 0.014 µM. Further, the No. of cures in the assay with Mus musculus [9] was 5; with Mus musculus [10] it was 4; in the assay on Mus musculus [11], 4; with Mus musculus [12] it was 4; in the assay on Mus musculus [13], 5; in the assay with Mus musculus [14] it was 5. The No. cured with Mus musculus [13], with Mus musculus [14] and in the assay filed under Mus musculus [28] was 0 each time. Besides, the MSD in [19] was 26 days; in assay [20] it was greater than 34 days; in [21] it was greater than 34 days; in assay [22], 17 days; in assay [23], 33 days; in assay [24] it was greater than 34 days. Also, the MSD in assay [25] amounted to 18 days; in assay [26], 21.2 days; in assay [29] it was 21.2 days. The Ratio in [27] came to 240.
As for `CN(Cc1ccccc1CN)C[C@H]1OC(n2cnc3c(N)ncnc32)[C@H](O)[C@@H]1O` (some centres not stated), the inhibition at 100 µM with L1210 [30] came to 41%; in assay [31], 42%. Besides, the IC50 is greater than 600 µM with L1210 [8] and 14 µM in [17].
With `CN(C/C=C\CN)C[C@H]1O[C@@H](n2cnc3c(N)nc(N)nc32)[C@H](O)[C@@H]1O`, the IC50 in assay [15] turned out to be 2 µM; in [16], 19 µM; in assay [17], 4.5 µM; in assay [18], 3.8 µM.
For the compound `CN(Cc1ccc(CN)cc1)C[C@H]1OC(n2cnc3c(N)ncnc32)[C@H](O)[C@@H]1O` (some centres not stated), the IC50 in the assay on MCF7 [2] is greater than 100 µM; in the assay on MCF7 [3], greater than 100 µM; with A549 [32], greater than 100 µM; in the assay with HT-29 [33] it was greater than 100 µM; in the assay on A121 [34], greater than 100 µM; with L1210 [8], greater than 600 µM. Besides, the inhibition at 100 µM is 21% in the assay on L1210 [30], 23% in [31] and 21% in assay [35].
As to `CNC[C@H]1OC(n2cnc3c(N)ncnc32)[C@H](O)[C@@H]1O` (some centres not stated), the IC50 was greater than 100 µM in the assay on MCF7 [36]; greater than 100 µM in the assay with A549 [37]; greater than 100 µM in the assay with HT-29 [38]; greater than 100 µM in the assay with A121 [39]; greater than 600 µM in the assay with L1210 [8]; greater than 100 µM in the assay on MCF7 [42]. Also, the inhibition at 100 µM was determined as 26% in assay [40] and 44% in assay [41].

Usually EC50 stands for the concentration that produces a half-maximal response. A high value points to a need for much substance. In general, inhibition refers to the share of the control response that was lost under treatment.

Source of the values: ChEMBL document CHEMBL1135645, “Synthesis and evaluation of analogues of 5'-([(Z)-4-amino-2-butenyl]methylamino)-5'-deoxyadenosine as inhibitors of tumor cell growth, trypanosomal growth, and HIV-1 infectivity” (J Med Chem, 2002).
